Source: PubChem BioAssay (Johns Hopkins Ion Channel Center)
Rows were chosen to be rich in hits. Some 3.1% of all compounds tested hit in one or more screens of this group.
KCNQ1 block = inhibitors of human KCNQ1 potassium channel; P51787; CHO-K1 KCNQ1, FluxOR thallium flux fluorescence; hits give high values; B-score at 10 µM; 310,000 compounds, 1.3% hits;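 active means compounds whose thallium flux B-score, printed positive for inhibition, exceeds three library SD while starting fluorescence stays within three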;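 further: channel opened by potassium depolarization with thallium stimulus after 20 min compound exposure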
KCNK3 block = human KCNK3 channel inhibition, primary screen | O14649 | CHO-KCNK3 thallium flux, FluxOR fluorescence; hits give low values | B-score at 10 µM | 340,000 compounds, 0.84% hits | AID 602410;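 active means B-score under library mean minus 4 SD, starting fluorescence ratio at most library mean plus 5 SD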;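 further: more negative B-score means stronger inhibition of thallium flux through KCNK3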
KCNK9 block = inhibitors of human KCNK9 two-pore domain potassium channel; Q9NPC2; HEK293 KCNK9, FluxOR thallium flux fluorescence; hits give low values; B-score at 10 µM; 310,000 compounds, 1.2% hits;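 active means ratio B-score over 3 SD below the library mean, with starting fluorescence within 5 SD of its mean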;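 further: negative B-score means less thallium flux so channel inhibition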
KCNQ1 act = human KCNQ1 channel potentiation or activation. 310,000 compounds, 0.35% hits. B-score at 10 µM. CHO-K1 KCNQ1, thallium flux FluxOR fluorescence; hits give high values. P51787;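 active means fluorescence ratio B-score, a plate-corrected score, at least three library SD, with initial intensity B-score within 5 SD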
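Assay system: CHO-K1 cells stably expressing KCNQ1. Medium: assay buffer for compound exposure, DMSO matched across wells. Timing: 37 °C overnight plating, 90-min dark dye load, 20-min compound pretreatment. Signal: kinetic FluxOR fluorescence, 10 s baseline plus 110 s post-stimulus.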
hERG protect = compounds protecting human hERG from proarrhythmic drug block. Q12809. CHO-hERG, FluxOR thallium flux, dofetilide IC70 present. activation (rescue from dofetilide block), less the hit threshold, % at 10 µM. 310,000 compounds, 0.51% hits;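 active means activation above the mean of controls blocked by dofetilide plus 5 SD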;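 further: thallium influx through hERG after potassium depolarization seen as dye fluorescence rise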
Target sequence (Q12809 whole entry, looked up): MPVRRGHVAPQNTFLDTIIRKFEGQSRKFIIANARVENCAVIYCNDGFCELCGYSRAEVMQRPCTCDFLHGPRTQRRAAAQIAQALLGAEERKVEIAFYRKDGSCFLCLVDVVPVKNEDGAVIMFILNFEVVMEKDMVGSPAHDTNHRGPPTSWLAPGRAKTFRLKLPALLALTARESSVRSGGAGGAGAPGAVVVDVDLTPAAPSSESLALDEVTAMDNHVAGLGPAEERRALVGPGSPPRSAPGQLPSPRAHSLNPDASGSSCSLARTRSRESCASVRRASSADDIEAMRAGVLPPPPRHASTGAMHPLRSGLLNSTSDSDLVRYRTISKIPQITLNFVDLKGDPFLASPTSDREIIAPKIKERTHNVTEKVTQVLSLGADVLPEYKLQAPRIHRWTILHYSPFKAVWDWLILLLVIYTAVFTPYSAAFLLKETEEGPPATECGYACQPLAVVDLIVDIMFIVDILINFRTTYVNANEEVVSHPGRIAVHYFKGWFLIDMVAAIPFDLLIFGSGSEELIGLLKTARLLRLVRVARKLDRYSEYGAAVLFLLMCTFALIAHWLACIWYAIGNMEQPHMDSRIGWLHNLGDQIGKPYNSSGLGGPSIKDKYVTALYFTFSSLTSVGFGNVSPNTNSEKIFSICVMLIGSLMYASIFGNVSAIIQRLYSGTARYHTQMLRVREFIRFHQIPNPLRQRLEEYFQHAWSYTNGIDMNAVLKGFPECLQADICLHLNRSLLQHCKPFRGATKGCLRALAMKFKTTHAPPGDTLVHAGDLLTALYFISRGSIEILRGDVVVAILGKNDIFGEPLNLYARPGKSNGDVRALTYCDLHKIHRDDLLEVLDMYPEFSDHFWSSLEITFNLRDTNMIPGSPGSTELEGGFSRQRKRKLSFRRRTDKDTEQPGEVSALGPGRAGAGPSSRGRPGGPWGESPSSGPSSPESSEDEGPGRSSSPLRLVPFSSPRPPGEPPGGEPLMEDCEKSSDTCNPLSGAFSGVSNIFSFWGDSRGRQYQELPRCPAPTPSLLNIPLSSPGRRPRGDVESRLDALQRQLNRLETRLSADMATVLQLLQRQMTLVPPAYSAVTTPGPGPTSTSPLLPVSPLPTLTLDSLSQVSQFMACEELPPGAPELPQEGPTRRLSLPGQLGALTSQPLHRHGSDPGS
KCNK9 inh conf = confirmation of human KCNK9 potassium channel inhibitors | 4,900 compounds, 43% hits | HEK293 KCNK9 cells, FluxOR thallium flux fluorescence | AID 492992 | shares compounds with KCNK9 block | inhibition, % at 10 µM;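 active means thallium signal inhibited by more than 5 SD of the compound-free buffer control wells, on both duplicate plates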;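 further: 0% = assay buffer control wells without compound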
Kir2-1 spec = mouse Kir2.1 off-target activity of KCNK9 modulators | shares compounds with KCNK9 block | Kir2.1 cells, FluxOR thallium flux fluorescence | inhibition, % at 10 µM | 4,900 compounds, 4% hits | AID 492993;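 active means thallium signal drop more than 5 SD beyond the mean of the no-compound control wells, seen in both duplicate plates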;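 further: signal is fluorescence rise after thallium addition divided by baseline fluorescence; plate controls were assay buffer only for no effect and full block by chlorpromazine control for full effect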
HEK293 Tl ctr = non-induced cell nonspecific activity of KCNK9 modulators | inhibition, % at 10 µM | non-induced KCNK9-HEK293, FluxOR thallium flux | shares compounds with KCNK9 block | AID 492997 | 4,900 compounds, 40% hits;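 active means thallium signal drop beyond 5 SD of the untreated control mean, on both duplicate plates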;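 further: plate controls were buffer only IC0 wells for no effect and SID17386958 at its maximal inhibitory level for full effect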
* = called active by the depositor; i = inactive; x = not tested or not shown.

SMILES | KCNQ1 block | KCNK3 block | KCNK9 block | KCNQ1 act | hERG protect | KCNK9 inh conf | Kir2-1 spec | HEK293 Tl ctr
COc1ccc2[nH]c(CN3CCC(n4nccc4NC(=O)C4CC4)CC3)c(C)c2c1 | i | i | i | i | -11 | x | x | x
COc1ccc(NC2CCCN(C(=O)CCc3ccccc3F)C2)cc1 (centres undefined) | i | i | i | i | -7 | i | i | i
CCc1ccc(N=C2NC(=O)/C(=C/c3cc(OC)c(O)c(OC)c3)S2)cc1 | i | i | -8.8* | i | -11 | i | i | 34%*
C/C(=N\Nc1cc(C(F)(F)F)ccc1Cl)c1ccccc1O | i | i | i | i | -12 | i | i | i
CCN(CC)c1ccc(-c2nn3c(-c4n[nH]c5c4CCC5)nnc3s2)cc1 | i | -9* | -14* | i | -12 | 44%* | i | 36%*
CCc1ccc2nc(SCC(=O)NCC3CCCO3)c(C#N)cc2c1 (centres undefined) | i | i | i | i | -4 | i | i | i
O=C(CNC(=O)c1sc2ccccc2c1Cl)Nc1ccccc1F | i | i | i | i | -10 | x | x | x
COc1ccc(NC2CCCN(C(=O)c3cccs3)C2)cc1 (centres undefined) | i | i | i | i | -2 | i | i | i
Cc1cccn2c(=O)c(C=O)c(N3CCN(c4ccc(F)cc4)CC3)nc12 | i | i | i | i | -5 | x | x | x
Cc1nn(-c2ccccc2)c(Cl)c1/C=C1\SC(=S)N(CCCCCC(=O)O)C1=O | i | i | i | i | -20 | i | i | i
CCCCC(CC)CNC(=O)CN1C(=O)NC2(CCc3ccccc32)C1=O (centres undefined) | i | i | i | i | -11 | x | x | x
Cc1ccc(CN(C)C(=O)CCc2nc3sc4c(c3c(=O)[nH]2)CCCC4)o1 | i | i | i | i | -3 | x | x | x
CC1CCCC(C)N1C(=O)COC(=O)COc1ccc(C#N)cc1 (centres undefined) | x | i | x | x | x | x | x | x
Cc1cc(C)c2nc(Nc3nc(-c4ccccc4)cc(=O)[nH]3)nc(C)c2c1 | i | i | i | i | -9 | x | x | x
Cc1ccc(C)c(CSc2nnc(-c3cccs3)n2Cc2ccco2)c1 | i | i | -12* | i | -13 | 36%* | 61%* | 42%*
CC1CC(C)CN(S(=O)(=O)N2CCC(C(=O)NCCc3ccccc3)CC2)C1 (centres undefined) | i | i | i | i | -4 | x | x | x
CCN(CC)S(=O)(=O)c1cc(C(=O)N2CCc3ccccc32)ccc1Cl | i | i | i | i | -13 | i | i | i
O=C(NCc1ccccc1)C1=C[C@H](c2ccc(Br)cc2)C[C@H](OCc2ccc(CO)cc2)O1 | i | i | i | i | -11 | i | i | i
O=C(c1cn(-c2ccccc2)nc1-c1cccnc1)N1CCN(S(=O)(=O)c2ccc(Cl)cc2)CC1 | x | i | x | x | x | x | x | x
CC1CC(NC(=O)c2c(O)nc3sccn3c2=O)CC(C)(C)C1 (centres undefined) | i | i | i | i | -7 | x | x | x
CC(C)(C)n1nnnc1C(c1cccc(C#N)c1)N1CCCCCC1 (centres undefined) | i | i | i | i | -10 | x | x | x
CCOC(=O)c1nc(N2CCN(C(=O)OCC)CC2)c2c3c(sc2n1)CCCC3 | i | i | i | i | -19 | x | x | x
COc1ccccc1C1(CC(=O)O)CCOC(C(C)C)C1 (centres undefined) | i | i | i | i | -3 | x | x | x
COc1cccc(Nc2nc(N)nc(-c3oc4ccccc4c3C)n2)c1 | i | i | -10* | i | -9 | 38%* | i | i
CC1CCC2(CC1)NC(=O)N(CC(=O)N1CCN(S(=O)(=O)c3ccccc3)CC1)C2=O (centres undefined) | i | i | i | i | -12 | x | x | x
SMILES | KCNQ1 block | KCNK3 block | KCNK9 block | KCNQ1 act | hERG protect | KCNK9 inh conf | Kir2-1 spec | HEK293 Tl ctr
C/C(=N\NC(=O)c1ccccc1F)c1ccc2c(c1)Nc1ccccc1S2 | i | i | -15* | i | 0 | i | i | 28%*
COc1ccc(C2C=C(Nc3ccccc3)C(=O)N2c2ccccc2)cc1OC (centres undefined) | i | i | -11* | i | -7 | 62%* | i | 34%*
Nc1cc2c(cc1Br)-c1ccc(F)cc1C2O (centres undefined) | x | i | x | x | x | x | x | x
O=C(Nn1c(SCc2ccc(F)cc2)nc2ccsc2c1=O)c1ccccc1 | i | i | -11* | i | -11 | 74%* | i | 46%*
COc1ccc2[nH]cc(CCn3ccc(O)c(C/C=C/c4ccccc4)c3=O)c2c1 | i | i | i | i | -18 | x | x | x
COc1ccc(C(=O)c2ccccc2)c(OCC(=O)NC2CC2)c1 | i | i | i | i | -8 | x | x | x
O=C(Cn1ncc2c([nH]c3ccccc32)c1=O)NCC1CCN(Cc2ccccc2F)CC1 | i | i | i | i | -8 | x | x | x
CCOC(=O)C1C(C(=O)OC)=C(C(=O)OC)c2ccccc2N1S(=O)(=O)C(F)(F)F (centres undefined) | x | i | x | x | x | x | x | x
CCOC(=O)c1oc2ccccc2c1COC(=O)CNC(=O)c1ccccc1OC | i | i | i | i | -13 | x | x | x
CN(Cc1ccccc1)CC1C2CCC(C2)C1O (centres undefined) | x | i | x | x | x | x | x | x
O=C(Nc1ccc(OC(F)F)c(Cl)c1)C(c1ccccc1)c1ccccc1 | i | i | -10* | i | -16 | 25%* | i | 41%*
Cc1cccc(NS(=O)(=O)c2cc(C(=O)N3CCc4ccccc4C3)ccc2Cl)c1C | i | i | -15* | i | -2 | 68%* | i | i
CC(C)OC(=O)CSc1nc(Cc2cccs2)nc2ccccc12 | i | i | -12* | i | -16 | 54%* | 45%* | 32%*
Cc1cc(C(=O)N2CCCC(N3CCN(c4cccc(C(F)(F)F)c4)CC3)C2)c(C)o1 (centres undefined) | i | i | i | i | -16 | i | i | i
Cc1cccc(C(=O)NNC(=O)c2ccccc2)c1 | i | i | i | i | -6 | x | x | x
CC1=NN(c2ccccc2)C(=O)/C1=C/c1ccc(-c2ccc(C)c(C(=O)O)c2)o1 | i | i | i | i | 16* | i | i | i
c1ccc(-c2nc(NCc3cccs3)c3ccccc3n2)cc1 | i | i | i | i | -8 | x | x | x
Cc1cc(Cl)ccc1C(=O)C1CCCN(C(=O)c2ccsc2)C1 (centres undefined) | i | i | i | i | -8 | i | i | i
O=C(c1oc2ccccc2c1CSCc1ccccc1)N1CCN(c2ncccn2)CC1 | i | i | -9.6* | i | -13 | 23%* | i | i
